These results are taken from ChEMBL document CHEMBL4000180, “Structure-Activity Relationships of Small Molecule Autotaxin Inhibitors with a Discrete Binding Mode” (J Med Chem, 2017).

Structures are written as SMILES. Values after ≈ are worked out from the molar mass of the structure shown. Active and inactive are the calls of the source. No cut-off for these calls is given here.

The first series has as its target T1, Autotaxin (Homo sapiens, UniProt Q13822). Kind of series: Inhibition of human ATX expressed in HEK293 Flp-In cells using LPC as substrate measured every 30 sec for 90 mins by fluorescence assay. Type of series: cell-based.
Conditions: not given
For `Cn1cc(-c2cccc(Sc3cccc(C(=O)O)n3)c2)cn1`, the inhibition result is “inactive”.

Staying with this series, now noted: hek293.
For the molecule `Cc1c(Sc2cccc(C(=O)O)n2)c2ccc(Cl)cc2n1-c1ccccc1`, the IC50 (usually the concentration that inhibits the measured activity by half) is “Nd(Insoluble)”.

The series is the same for the next values; noted with them: read-out: IC50.
`Cc1c(Oc2cccc(C(=O)O)c2)c2ccccc2n1-c1cnn(C)c1`: the IC50 was over 30000 nM.

Regarding `Cc1[nH]c2cccc(C)c2c1Sc1cccc(C(=O)O)n1`, the IC50 was over 8000 nM.

On to `Cc1ccc2c(Sc3cccc(C(=O)O)n3)c(C)n(-c3cnn(C)c3)c2c1`, for which the concentration for half-maximal inhibition (IC50) was 25 nM.

For the molecule `COc1cccc2c1c(Sc1cccc(C(=O)O)n1)c(C)n2-c1cnn(C)c1`, the IC50 is over 30000 nM.

As to `Cc1c(Sc2cccc(C(=O)O)c2)c2ccc(Cl)cc2n1-c1cnn(C)c1`, the IC50 came out at 11 nM.

Turning to `Cc1c(Sc2cccc(C(=O)O)c2)c2ccc(Cl)cc2n1C1CCCC1`, the concentration for half-maximal inhibition (IC50) lay in the range of 20000 to 25000 nM.

Regarding `Cc1c(Sc2cccc(C(=O)O)n2)c2ccccc2n1-c1cnn(C)c1`, the IC50 is 1700 nM.

For `Cc1c(Cc2cccc(C(=O)O)n2)c2ccccc2n1-c1cnn(C)c1`, the IC50 is over 30000 nM.

As to `Cc1[nH]c2ccccc2c1Sc1cccc(C(=O)O)c1`, the IC50 is over 30000 nM.

Take `Cc1[nH]c2cc(F)ccc2c1Sc1cccc(C(=O)O)n1`: the IC50 was over 20000 nM.

For `Cc1c(Sc2cccc(C(=O)O)n2)c2ccc(Cl)cc2n1C1CCCC1`, the 50% inhibitory concentration (IC50) was over 2800 nM.

`Cc1c(Sc2cccc(C(=O)O)n2)c2ccc(Cl)cc2n1-c1cnn(C)c1`: the IC50 was 4 nM.

Turning to `Cc1c(Cc2cccc(C(=O)O)c2)c2ccccc2n1-c1cnn(C)c1`, the IC50 was over 30000 nM.

With `Cc1c(Sc2cccc(C(=O)O)n2)c2cc(Cl)ccc2n1-c1cnn(C)c1`, the IC50 was found to be 258 nM.

For `Cc1c(Sc2cccc(C(=O)O)n2)c2ccccc2n1C`, the IC50 is over 30000 nM.

As for `Cc1c(SCCCC(=O)O)c2ccccc2n1-c1cnn(C)c1`, the IC50 was over 10000 nM.

For the molecule `Cc1c(Sc2cccc(C(=O)O)n2)c2c(Cl)cccc2n1-c1cnn(C)c1`, the half-maximal inhibitory concentration (IC50) is over 30000 nM.

As for `Cc1[nH]c2ccccc2c1Sc1cccc(C(=O)O)n1`, the IC50 was over 30000 nM.

`Cc1c(Cc2cccc(C(=O)O)c2)c2ccc(Cl)cc2n1-c1cnn(C)c1`: the IC50 was 660 nM.

As to `Cc1c(Sc2cccc(C(=O)O)n2)c2c(F)cccc2n1-c1ccn(C)n1`, the IC50 fell in the range of 3000 to 3500 nM.

Turning to `Cc1c(Sc2cccc(C(=O)O)n2)c2ccc(F)cc2n1-c1ccn(C)n1`, the IC50 was 349 nM.

For the molecule `Cc1c(Oc2cccc(C(=O)O)c2)c2ccc(Cl)cc2n1-c1cnn(C)c1`, the IC50 was 726 nM.

Regarding `Cc1c(Sc2cccc(C(=O)O)n2)c2ccccc2n1C1CCCC1`, the IC50 is over 30000 nM.

Consider `Cc1[nH]c2cc(Cl)ccc2c1Sc1cccc(C(=O)O)n1`, for which the IC50 amounted to 25 nM.

In the case of `Cc1c(Cc2cccc(C(=O)O)n2)c2ccc(Cl)cc2n1-c1cnn(C)c1`, the 50% inhibitory concentration (IC50) was determined as 339 nM.

For `Cc1cc2ccc(Cl)cc2n1-c1cnn(C)c1`, the IC50 is over 30000 nM.

For `Cc1c(Sc2cccc(C(=O)O)c2)c2ccc(Cl)cc2n1-c1ccccc1`, the IC50 was determined as 81 nM.

Take `Cc1c(Sc2cccc(C(=O)O)n2)c2ccc(Cl)cc2n1C`: the IC50 turned out to be 31 nM.

Regarding `Cc1cccc2c1c(Sc1cccc(C(=O)O)n1)c(C)n2-c1cnn(C)c1`, the IC50 is over 10000 nM.

For the molecule `Cc1c(Sc2cccc(C(=O)O)c2)c2ccccc2n1-c1ccccc1`, the IC50 was over 5000 nM.

Turning to `Cc1c(Sc2cccc(C(=O)O)c2)c2ccc(Cl)cc2n1C`, the IC50 amounted to 1200 nM.

Regarding `Cc1c(Sc2cccc(C(=O)O)n2)c2ccccc2n1-c1ccccc1`, the IC50 is over 30000 nM.

`Cc1[nH]c2cc(Cl)ccc2c1Sc1cccc(C(=O)O)c1`: the IC50 worked out at 747 nM.

As for `Cc1c(SCCCC(=O)O)c2ccc(Cl)cc2n1-c1cnn(C)c1`, the half-inhibitory concentration (IC50) was over 30000 nM.

Turning to `COc1ccc2c(Sc3cccc(C(=O)O)n3)c(C)n(-c3cnn(C)c3)c2c1`, the IC50 turned out to be 124 nM.

Test system in the next series: not listed separately
Kind of series: Apparent permeability of the compound at pH 7.4. Type of series: physicochemical. Conditions: not told.
On to `Cc1c(Sc2cccc(C(=O)O)c2)c2ccc(Cl)cc2n1-c1cnn(C)c1`, for which the Papp (as a rule, a coefficient for how fast a substance crosses the barrier) came out at 6.4 ×10⁻⁶ cm/s.

Take `Cc1c(Sc2cccc(C(=O)O)n2)c2ccc(Cl)cc2n1C1CCCC1`: the Papp turned out to be 29 ×10⁻⁶ cm/s.

`Cc1c(Sc2cccc(C(=O)O)n2)c2ccc(Cl)cc2n1-c1cnn(C)c1`: the Papp is 2.3 ×10⁻⁶ cm/s.

On to `Cc1c(Sc2cccc(C(=O)O)n2)c2ccc(Cl)cc2n1-c1ccccc1`, for which the Papp stood at 15.5 ×10⁻⁶ cm/s.

As to `Cc1[nH]c2cc(Cl)ccc2c1Sc1cccc(C(=O)O)n1`, the Papp was found to be 1.1 ×10⁻⁶ cm/s.

For `Cc1c(Sc2cccc(C(=O)O)n2)c2ccc(Cl)cc2n1C`, the Papp stood at 3.2 ×10⁻⁶ cm/s.

The next series concerns the target T1, Autotaxin. Description: Inhibition of ATX (unknown origin) using lysophosphatidyl choline as substrate.
Conditions: not given
The procedure, abridged:
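Human ATX produced in HEK293 Flp-In cells, 20 nM, incubated with 150 μM LPC(18:1) in 50 mM Tris pH 7.4, 0.01% Triton X-100, 50 mM CaCl2 with choline oxidase (1 U/ml), HRP (2 U/ml) and 2 mM homovanillic acid. Choline release read as HVA fluorescence, ex/em 320/450 nm, every 30 s for 90 min. Screen 400 nM–100 μM (n = 3); 10-point curves 0.3 nM–10 μM, n = 2.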
With `Cc1c(Sc2cccc(C(=O)O)c2F)c2ccc(Cl)c(F)c2n1CC(=O)N1CC2(CC2)c2ccccc21`, the IC50 turned out to be 2 nM.

Consider `Cc1c(Sc2cccc(C(=O)O)c2)c2ccc(Cl)cc2n1C`, for which the IC50 was over 1000 nM.

Test system in the next series: not listed separately
Description: Kinetic aqueous solubility by CLND method. To be noted: read-out: Kinetic_solubility. It counts as physicochemical.
Take `Cc1c(Sc2cccc(C(=O)O)c2)c2ccc(Cl)cc2n1-c1cnn(C)c1`: the solubility kinetic worked out at 556 µM (≈ 221 µg/mL).

In the case of `Cc1c(Sc2cccc(C(=O)O)n2)c2ccc(Cl)cc2n1C1CCCC1`, the solubility kinetic came out at 336 µM (≈ 130 µg/mL).

Consider `Cc1c(Sc2cccc(C(=O)O)n2)c2ccc(Cl)cc2n1-c1cnn(C)c1`, for which the solubility kinetic turned out to be 377 µM (≈ 150 µg/mL).

Take `Cc1c(Sc2cccc(C(=O)O)n2)c2ccc(Cl)cc2n1-c1ccccc1`: the solubility kinetic was 485 µM (≈ 192 µg/mL).

Regarding `Cc1[nH]c2cc(Cl)ccc2c1Sc1cccc(C(=O)O)n1`, the solubility kinetic is at least 395 µM.

`Cc1c(Sc2cccc(C(=O)O)n2)c2ccc(Cl)cc2n1C`: the solubility kinetic came to 300 µM (≈ 99.8 µg/mL).

Another series has as its target T1, Autotaxin. Description: Inhibition of ATX in human MDA-MB-435S cells using lysophosphatidyl choline as substrate preincubated for 15 mins followed by substrate addition measured after 90 mins. It counts as cell-based.
Conditions: not given
As for `Cc1c(Sc2cccc(C(=O)O)c2)c2ccc(Cl)cc2n1-c1cnn(C)c1`, the IC50 is under 300 nM.

Molecule `Cc1c(Sc2cccc(C(=O)O)n2)c2ccc(Cl)cc2n1-c1cnn(C)c1` gave an IC50 of under 300 nM.

The molecule `Cc1c(Sc2cccc(C(=O)O)c2)c2ccc(Cl)cc2n1-c1ccccc1` returned an IC50 of under 300 nM.

For the next series, the target named is T1, Autotaxin. Kind of series: Noncompetitive inhibition of human ATX expressed in HEK293 Flp-in cells up to 800 nM using varying lysophosphatidyl choline substrate level by Lineweaver-Burk plot analysis. It counts as cell-based.
Conditions: not given
A digest of the protocol: (§1)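 hATX from HEK293 Flp-In cells; choline release from LPC coupled to choline oxidase/HRP/homovanillic acid fluorescence in Tris pH 7.4 buffer with CaCl2 and Triton X-100. Activity measured across varying LPC concentrations at fixed inhibitor concentrations; mixed-inhibition model fitted to obtain alpha (near 1 taken as noncompetitive), with Lineweaver-Burk double-reciprocal plots for display.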
For the molecule `Cc1c(Sc2cccc(C(=O)O)n2)c2ccccc2n1-c1cnn(C)c1`, the inhibition entry is “Active”.

Test system in the next series: not listed separately
Kind of series: Lipophilicity, log D of the compound at pH 7.4 by chromatographic method. It counts as physicochemical. Conditions: buffer.
In the case of `Cc1c(Sc2cccc(C(=O)O)c2)c2ccc(Cl)cc2n1-c1cnn(C)c1`, the chromatographic logD – broadly, lipophilicity estimated from chromatographic retention – is 3.36.

With `Cc1c(Sc2cccc(C(=O)O)n2)c2ccc(Cl)cc2n1C1CCCC1`, the chromatographic logD was 4.05.

As to `Cc1c(Sc2cccc(C(=O)O)n2)c2ccc(Cl)cc2n1-c1cnn(C)c1`, the chromatographic logD was determined as 2.7.

In the case of `Cc1c(Sc2cccc(C(=O)O)n2)c2ccc(Cl)cc2n1-c1ccccc1`, the chromatographic logD worked out at 4.3.

Consider `Cc1[nH]c2cc(Cl)ccc2c1Sc1cccc(C(=O)O)n1`, for which the chromatographic logD turned out to be 2.19.

For `Cc1c(Sc2cccc(C(=O)O)n2)c2ccc(Cl)cc2n1C`, the chromatographic logD came to 2.68.

The target in a further series is T1, Autotaxin. Kind of series: Noncompetitive inhibition of human ATX expressed in HEK293 Flp-in cells up to 11 nM using varying lysophosphatidyl choline substrate level by Lineweaver-Burk plot analysis. Type of series: cell-based.
Conditions: not given
The procedure, abridged:
as §1
As for `Cc1c(Sc2cccc(C(=O)O)c2)c2ccc(Cl)cc2n1C`, the inhibition result is “Active”.

In the next series the target is T1, Autotaxin. Description: Inhibition of recombinant human ATX using bisP-nitrophenyl phosphate as substrate measured after 30 mins.
Conditions: not given
For the molecule `Cc1ccc2c(Sc3cccc(C(=O)O)n3)c(C)n(-c3cnn(C)c3)c2c1`, the IC50 worked out at 85 nM.

On to `Cc1c(Sc2cccc(C(=O)O)c2)c2ccc(Cl)cc2n1C1CCCC1`, for which the IC50 is over 4000 nM.

Take `Cc1c(Sc2cccc(C(=O)O)n2)c2ccccc2n1-c1cnn(C)c1`: the IC50 worked out at 5700 nM.

For the molecule `Cc1c(Sc2cccc(C(=O)O)n2)c2ccc(Cl)cc2n1C1CCCC1`, the IC50 is 2000 nM.

`Cc1c(Sc2cccc(C(=O)O)n2)c2ccc(Cl)cc2n1-c1cnn(C)c1`: the IC50 is 22 nM.

`Cc1c(Cc2cccc(C(=O)O)c2)c2ccc(Cl)cc2n1-c1cnn(C)c1`: the IC50 is 33 nM.

`Cc1c(Sc2cccc(C(=O)O)n2)c2ccc(F)cc2n1-c1ccn(C)n1`: the IC50 was determined as 816 nM.

For `Cc1c(Oc2cccc(C(=O)O)c2)c2ccc(Cl)cc2n1-c1cnn(C)c1`, the IC50 was 204 nM.

With `Cc1[nH]c2cc(Cl)ccc2c1Sc1cccc(C(=O)O)n1`, the IC50 was 604 nM.

Consider `Cc1c(Cc2cccc(C(=O)O)n2)c2ccc(Cl)cc2n1-c1cnn(C)c1`, for which the IC50 was determined as 89 nM.

In the case of `Cc1c(Sc2cccc(C(=O)O)c2)c2ccc(Cl)cc2n1-c1ccccc1`, the IC50 was 5 nM.

As to `Cc1c(Sc2cccc(C(=O)O)n2)c2ccc(Cl)cc2n1C`, the IC50 is over 4000 nM.

With `Cc1c(Sc2cccc(C(=O)O)c2)c2ccccc2n1-c1ccccc1`, the half-maximal inhibitory concentration (IC50) was over 30000 nM.

As to `Cc1c(Sc2cccc(C(=O)O)c2)c2ccc(Cl)cc2n1C`, the IC50 came out at 100 nM.

Consider `Cc1[nH]c2cc(Cl)ccc2c1Sc1cccc(C(=O)O)c1`, for which the IC50 is 290 nM.

With `COc1ccc2c(Sc3cccc(C(=O)O)n3)c(C)n(-c3cnn(C)c3)c2c1`, the IC50 is 75 nM.
